Screening data deposited in PubChem by Broad Institute.
HIV Env fusion = inhibitors of HIV Env-mediated cell fusion; inhibition, % at 12.3 µM; AID 651610; HeLa-JRFL Env/CEM21 cell fusion, luciferase; actives 1.1% (n = 360,000);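 active = mean replicate inhibition score of at least 50 and every replicate individually at or above 50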;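 note: 0% = plate neutral controls and 100% = maraviroc near 300 nM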
Cneo AK release = Cryptococcus neoformans lysis via adenylate kinase release | C. neoformans lysis, adenylate kinase release luminescence, 4 h; normalised: neutral wells 0, clomiphene wells 100 | lysis activity, % at 15 µM | actives 0.2% (n = 360,000);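 active = mean lysis activity across replicates of at least 80%, whatever share of replicates individually reach that level; inactive = mean lysis activity below 80%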
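Material – log-phase Cryptococcus neoformans yeast cells · Input – 5 × 10^6 yeast cells/mL · Medium – fresh YPD growth medium · Doses – single compound concentration per well · Timing – static 4 h at 37 °C with compound, 1 h detection · Detection – adenylate kinase release luminescence · Read-out – signal increase indicating cell lysis · Control set – Clomiphene as positive lysis control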
rRNA inh HTS = inhibits bacterial ribosomal RNA function over humanized ribosomes; E. coli WT GFP vs humanized-ribosome RFP mutants, fluorescence, 24 h; hits give low values; DMSO median 0, no signal -100; GFP signal change (wild-type ribosome), % (no concentration beside the values); actives 1.6% (n = 350,000);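 active = significant combined selectivity score with lowered wild-type GFP, culture density cut under 30%, mutant RFP and density less affected; inactive = any of these conditions unmet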
FGF22 binding = shifts melting point of recombinant human FGF22; Q9HCT0; recombinant FGF22 thermal shift, SYPRO orange fluorescence; percent of sucrose octasulfate shift, DMSO zero; activity (Tm shift, normalised), % at 9.99 µM; actives 1.5% (n = 340,000); AID 651658;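 active = mean Tm shift, scaled 0 neutral to 100 positive control, at about 1.3% or above, every replicate too, limit read from the data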
PGC1a acetyl inh = PGC1a acetylation modulation, inhibitor mode | U2OS PGC1a acetylation, AlphaScreen anti-acetyl-lysine; with virally co-expressed GCN5 acetyltransferase | inhibition, % at 15.6 µM | actives 0.17% (n = 350,000);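 active = every replicate shows inhibition of at least 40%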;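 note: 0% = neutral control wells and 100% = positive control wells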
ERAP1 inh = ERAP1 (human) enzyme inhibition; Q9NZ08; recombinant ERAP1, Leu-AMC fluorescence, 60 min; inhibition, % at 10.7 µM; actives 0.15% (n = 340,000); AID 652197;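 active = mean replicate inhibition of at least 30%, or all replicates individually reaching that 30% level; inactive = mean below 30% and not every replicate reaching it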;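 note: 0% = neutral control wells and 100% = L-leucinethiol positive control wells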
Target sequence (Q9NZ08 whole entry, looked up): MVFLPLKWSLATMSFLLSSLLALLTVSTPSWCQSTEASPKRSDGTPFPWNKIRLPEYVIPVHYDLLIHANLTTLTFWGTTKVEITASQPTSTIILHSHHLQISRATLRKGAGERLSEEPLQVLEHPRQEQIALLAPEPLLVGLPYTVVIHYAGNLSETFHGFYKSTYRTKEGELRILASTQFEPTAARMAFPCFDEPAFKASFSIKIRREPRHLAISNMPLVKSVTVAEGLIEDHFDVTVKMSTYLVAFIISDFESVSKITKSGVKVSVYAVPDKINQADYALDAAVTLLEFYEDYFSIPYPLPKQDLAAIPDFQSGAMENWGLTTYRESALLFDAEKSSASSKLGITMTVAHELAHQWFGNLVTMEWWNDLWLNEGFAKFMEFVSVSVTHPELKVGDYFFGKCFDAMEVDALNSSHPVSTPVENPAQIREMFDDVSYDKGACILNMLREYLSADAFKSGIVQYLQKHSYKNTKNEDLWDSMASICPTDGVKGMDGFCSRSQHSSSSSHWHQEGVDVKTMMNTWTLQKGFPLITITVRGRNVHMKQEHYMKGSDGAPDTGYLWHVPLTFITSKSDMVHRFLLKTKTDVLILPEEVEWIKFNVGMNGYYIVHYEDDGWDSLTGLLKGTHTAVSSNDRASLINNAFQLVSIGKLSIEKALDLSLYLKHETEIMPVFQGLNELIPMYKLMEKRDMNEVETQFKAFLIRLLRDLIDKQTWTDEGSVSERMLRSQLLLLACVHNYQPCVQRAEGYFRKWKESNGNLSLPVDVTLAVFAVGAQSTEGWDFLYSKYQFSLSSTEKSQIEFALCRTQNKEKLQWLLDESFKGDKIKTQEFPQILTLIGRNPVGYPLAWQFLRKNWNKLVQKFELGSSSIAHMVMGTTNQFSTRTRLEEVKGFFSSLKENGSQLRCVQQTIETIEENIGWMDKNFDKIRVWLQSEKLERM
Starred values were filed as active, the others as inactive; ? = inconclusive; . = no result given; [ ] = dose if it differs, or a comment. Shown are actives, neighbours in structure and some others; about 3.5% of the full set was active somewhere.

SMILES	HIV Env fusion	Cneo AK release	rRNA inh HTS	FGF22 binding	PGC1a acetyl inh	ERAP1 inh
CCOC(=O)C1=C(C(=O)OCC)C2N(Cc3ccc(C(F)(F)F)cc3)c3ccccc3[C@@]23C[C@@H](C(=O)OC)N(S(=O)(=O)c2cccs2)C3=N1 (stereo not given in full)	?	.	10	0	.	-2
O=C(CSc1nnnn1-c1ccccc1)CSc1nnnn1-c1ccccc1	.	0	-28*	0	13	8
COc1ccc(-c2cn(CC[C@H]3CC[C@H](NS(=O)(=O)c4ccccc4C)[C@H](CO)O3)nn2)cc1	73*[16.7 µM]	0	-4	0	-12	0
CCN1[C@@H]2c3ccc(/C=C/c4ccccc4)c(=O)n3C[C@H]1[C@H](CO)[C@H]2C(=O)N1CCOCC1	.	2	-2	0	.	40*
FC(F)(F)c1cnc(C(c2ccccc2)c2ncn[nH]2)c(Cl)c1 (stereo not given)	-1	-1	5	43*	1	-8
O=S(=O)(Nc1ccncc1)c1ccccc1	15	-1	.	.	.	.
CC(C)C(=O)Nc1nnc(NC(=S)Nc2ccccc2)s1	-8	-5	-34*	0	9	6
CC(/C=C/c1ccccc1)=N\Nc1nc(C)cc(C)n1	-14	7	.	.	0	.
CCc1nc(N)nc(N)c1-c1ccc(Cl)cc1	-43	-2	.	0	48*	-1
Fc1ccc(/C=N/N2CCCCC2)c(F)c1	-14	1	17	0	66*	0
Fc1ccc(NC(=S)Nc2cccnc2)cc1Cl	-4	.	-54	1	.	-6
COc1cccc(CNc2nc(NCC3CC3)nc3ccsc23)c1OC	14	1	-21	0	.	-1
Cc1c(CN2CCCC(CO)(Cc3cccc(Cl)c3)C2)cnn1C (stereo not given)	-8	-1	24	43*	-3	4
CCNC(=O)Nc1cc(OC)c(OC)cc1C(=O)O	-6	0	12	0	6	0
O=C(COC(=O)c1cccnc1Cl)c1ccc(F)cc1	14	.	9	43*	-5	1
O=C(NC(=S)N1CCN(C/C=C/c2ccccc2)CC1)c1ccc(Cl)nc1	15	5	-49*	0	3	-3
Cc1ccc(Cl)cc1N1CCN(C(=O)CSc2nnc3n2C(C)(C)Cc2ccccc2-3)CC1	76*	2	.	.	-52	.
COc1ccc(C2=Nn3c(nnc3-c3ccccc3OC)SC2)cc1OCC1CC1	-94	2	-27*	0	-24	.
CC1CN(S(=O)(=O)c2cccc(C(=O)N=c3sccn3C)c2)CC(C)O1 (stereo not given)	3	1	-21*	0	-6	4
O=C(O)CSc1nnc(-c2ccccc2Br)n1-c1cccc(C(F)(F)F)c1	4	.	-24*	0	.	.
Cc1cccc(NC(=O)C2C3C=CC4(O3)C2C(=O)N(CCCN2CCCC2)C4C(=O)NC2CCCC(C)C2C)c1 (stereo not given)	4	1	-3	0	-1	-5
CC(=O)N1CCN(c2cc(N3CCCC3)c(F)cc2[N+](=O)[O-])CC1	1	3	-19*	0	4	3
CC(=O)Nc1ccc(NC(=O)CSc2ncnc3sc(C)c(C)c23)cc1	-9	.	3	0	14	1
CNc1nc(NCCOc2ccccc2Cl)c2sccc2n1	31	0	-64	0	10	-2
COCC#Cc1ccc2c(c1)O[C@H](CN(C)S(=O)(=O)c1ccc(OC)cc1)[C@H](C)CN([C@H](C)CO)S2(=O)=O	.	87*	-2	0	-8	2
SMILES	HIV Env fusion	Cneo AK release	rRNA inh HTS	FGF22 binding	PGC1a acetyl inh	ERAP1 inh
CCOC(=O)N1CCN(C(=O)c2oc3ccc(S(=O)(=O)N4CC(C)CC(C)C4)cc3c2C)CC1 (stereo not given)	62*	-1	.	.	0	.
CCOC(=O)c1cc(C#N)c(SCC(=O)Nc2ccc(C(C)=O)cc2)[nH]c1=O	-3	.	-11	1.4*	-5	.
O=C(NCc1ccccc1)c1onc(CSc2ccc(F)cc2)c1C(=O)NCc1ccccc1	-4	8	.	.	-6	.
C[C@H](NC(=O)C1CCN(S(=O)(=O)c2ccccc2)CC1)C(=O)NCc1cccc(Cl)c1	3	12	14	0	0	0
O=C(Nc1cccc(F)c1)/C(=C\c1cccnc1)NC(=O)c1ccco1	2	.	6	44*	.	-3
O=C(c1ccccc1)c1nccn1-c1ccc(Cl)nn1	0	-2	-36*	0	7	.
Cc1ccc(OCc2ccc(C(=O)NN)o2)c([N+](=O)[O-])c1	-25	.	1	0	7	-2
C[C@@H]1CCCCO[C@@H](CN(C)C(=O)CCC(F)(F)F)[C@@H](C)CN([C@@H](C)CO)C(=O)c2cc(NS(=O)(=O)c3cn(C)cn3)ccc2O1	44[16.7 µM]	-3	0	0	-21	0
COC(=O)c1ccc(Cl)c(NC(=O)CN(c2ccc(OC)c(OC)c2)S(C)(=O)=O)c1	-25	.	.	.	.	.
CC(C)(C)NC(=O)CSc1nc(-c2ccccc2)c(-c2ccccc2)[nH]1	64*	4	.	.	15	.
O=C(CN1C(=O)C2CC=CCC2C1=O)Nc1ccccc1N1CCCC1 (stereo not given)	2	.	0	0	.	1
C[C@@H]1CN([C@H](C)CO)C(=O)c2cc(NC(=O)Nc3ccc(F)cc3)ccc2O[C@@H](C)CCCCO[C@H]1CN(C)Cc1ccc(C(F)(F)F)cc1	68*[16.7 µM]	1	-9	-1	6	2
Cc1nnc(Nc2ccc(O)cc2)[nH]c1=O	-26	0	20	0	25	2
COc1ccc2nc(NC(=O)C34CC5CC(CC(NC(C)=O)(C5)C3)C4)sc2c1	-16	2	-27*	0	-2	0
COc1cccc(C(=O)c2c[nH]c(C(=O)NCCCN3CCOCC3)c2)c1	8	.	7	43*	-1	5
O=C(NC1(c2ccccc2)CC1)C1CCC(=O)N(Cc2ccc(Cl)cc2)C1 (stereo not given)	8	0	-2	0	19	-2
CC(C)(Cc1cccc(CC(C)(C)C(=O)O)c1)C(=O)O	12	-1	5	17*	-2	6
CC1=C(C(=O)OC(C)C)C(c2ccc(N(C)C)cc2)C2=C(CC(C)(C)CC2=O)N1 (stereo not given)	-15	1	.	.	0	.
CCSc1nc2ccccc2c(=O)n1Cc1ccc(F)cc1	6	.	-19*	44*	-6	2
CC1(c2nnnn2-c2ccc3c(c2)OCCO3)CCC(=O)N1CC1CCCCC1 (stereo not given)	15	.	0	0	.	.
Nc1nc(SCc2ccc(Cl)c(Cl)c2)n[nH]1	-8	.	-37*	0	2	6
COc1ccc(CCC(=O)Nc2cccc(S(=O)(=O)N3CCCCCC3)c2)cc1OC	.	0	-2	0	.	-7
